Source: PubChem (The Scripps Research Institute Molecular Screening Center)
HTRA1 inhibitor – HTRA1 serine protease inhibitors, primary screen, biochemical, fluorescence polarization, HTS. 340,000 tested, 0.5% active. Q92743. inhibition, % at 5.96 µM. recombinant HTRA1, FP-rhodamine activity-based probe; in the data active = inhibition above about 36%;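 also: 0% = enzyme with DMSO and 100% = wells lacking enzyme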
Target sequence (Q92743 whole entry, looked up): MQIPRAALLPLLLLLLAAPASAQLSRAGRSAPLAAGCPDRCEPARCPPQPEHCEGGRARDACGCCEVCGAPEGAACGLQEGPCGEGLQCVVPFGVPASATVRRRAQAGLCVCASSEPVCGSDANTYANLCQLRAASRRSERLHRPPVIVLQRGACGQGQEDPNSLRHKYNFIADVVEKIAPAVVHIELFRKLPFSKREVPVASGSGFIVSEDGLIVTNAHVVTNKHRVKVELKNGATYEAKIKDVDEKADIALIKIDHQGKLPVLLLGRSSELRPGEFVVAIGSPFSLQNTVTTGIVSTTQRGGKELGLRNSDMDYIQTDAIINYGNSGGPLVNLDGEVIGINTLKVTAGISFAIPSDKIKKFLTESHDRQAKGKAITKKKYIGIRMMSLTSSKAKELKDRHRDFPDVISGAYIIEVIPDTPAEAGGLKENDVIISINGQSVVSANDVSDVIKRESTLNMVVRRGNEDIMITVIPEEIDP
SIAE primary – human SIAE inhibitors, primary screen, biochemical, fluorescence polarization, FP-Rh probe, 1536-well HTS | SIAE FP-Rh probe binding | inhibition, % at 9.66 µM | 370,000 tested, 0.69% active | AID 1053197, 2014;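 active = inhibition above a cutoff: mean of compounds within the control limits plus 3 SD of those, cut at about 17% in these data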;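 also: 0% = plate median of compound wells and 100% = probe without SIAE protein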
Tn6 DDE FP – inhibitors of Tn6 peptide binding to fibrin DD(E), primary screen, biochemical, fluorescence polarization, human fibrin, Tn6 probe | Fibrinogen beta chain (Homo sapiens), P02675 | Fibrin DD(E) TRITC-Tn6 fluorescence polarization displacement | inhibition, % at 8.3 µM | 370,000 tested, 0.21% active | AID 720509, 2013;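 active = inhibition above a per-campaign cutoff: mean of compounds within control limits plus 3 SD, cut at about 15% in these data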;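 also: 0% = median of all compound wells on the plate and 100% = blocking peptide control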
TCR-CD3 inh – inhibitors of human TCR-CD3 interaction, primary screen, biochemical, fluorescence, TAMRA-labeled TCR probe; inhibition, % at 9.4 µM; 360,000 tested, 0.37% active; T-cell receptor (TCR);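 also: recombinant mutant TCR 2C K166C tagged with TAMRA read by polarization; 0% = receptor in buffer alone and 100% = receptor with positive control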
DDE Tn7 FP inh – inhibitors of Tn7 peptide binding to fibrin DD(E), primary screen, biochemical, fluorescence polarization, human fibrin, Tn7 probe; FP displacement of FITC-Tn7 peptide from fibrin DD(E); 0% = median of compound wells per plate; inhibition, % at 8.3 µM; 370,000 tested, 0.13% active; AID 720508, 2013;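 active = inhibition above the mean of compounds falling within the control limits plus 3 SD of them, cut at about 14% in these data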;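 also: 0% = plate median of compound wells and 100% = 10 µM Aha-Tn7 peptide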
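Assay system: human fibrin DD(E) protein / Input: 2 µM fibrin DD(E) / Benchmarks: high control of 10 µM Aha-Tn7 peptide / Measured by: fluorescence polarization of the labelled Tn7 tracer / Medium: Tris buffer with calcium and detergent, pH 7.8 / Timing: 10 min compound pre-incubation, 3 h probe incubation at room temperature / Repeats: one replicate per compound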
mABHD4 FP – ABHD4 inhibitors, primary screen, biochemical, fluorescence polarization, mouse; (Lyso)-N-acylphosphatidylethanolamine lipase (Mus musculus), Q8VD66; purified mABHD4, FP-Rh probe fluorescence polarization; inhibition, % at 8.92 µM; 370,000 tested, 0.54% active; AID 720543, 2013;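 active = inhibition exceeding the mean over every tested compound plus 3 SD, cut at about 30% in these data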;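 also: 0% = plate median of compound wells and 100% = S159A mutant with DMSO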
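assay system = mABHD4 protein | compound dosing = single nominal dose of 8.92 µM, 0.89% DMSO final | read-out basis = percent inhibition of probe binding, normalized to plate controls | schedule = Enzyme–compound pre-incubation 45 min, then probe 60 min, both 25 °C | detection = fluorescence polarization, excitation 525 nm, emission 598 nm, BODIPY TMR filters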
BSA TAMRA ctr – compounds interfering with TAMRA-BSA probe, counter-screen for TCR-CD3 interaction inhibitor project, biochemical, fluorescence, TAMRA-labeled BSA. shares compounds with TCR-CD3 inh. TAMRA-labeled BSA probe fluorescence counterscreen. inhibition, % at 9.4 µM. 1,200 tested, 10% active. AID 652035, 2013; in the data active = inhibition above about 23%;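 also: 0% = buffer low control and 100% = reference high control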
TCR-CD3 inh conf – TCR-CD3 interaction inhibitors, retest, confirmation, biochemical, fluorescence, TAMRA-labeled TCR probe. shares compounds with TCR-CD3 inh. TAMRA-labeled TCR probe fluorescence binding assay. inhibition, % at 9.4 µM. 1,200 tested, 48% active
Tn7 DDE conf – inhibitors of Tn7 peptide binding to fibrin DD(E), confirmation, biochemical, fluorescence polarization, human fibrin, Tn7 probe | shares compounds with DDE Tn7 FP inh | FP displacement of TRITC-Tn7 peptide from DD(E); 0% set at plate's compound-well median | inhibition, % at 8.3 µM | 460 tested, 5% active | AID 720628, 2013;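 active = inhibition above the campaign cutoff, the mean of compounds within control limits plus 3 SD, cut at about 14% in these data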;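 also: 100% = median FP of high control wells holding Aha-Tn7 inhibitor peptide; displacers lower polarization since freed probe rises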
Tn7 DDE ctr – counter-screen hit for Tn7 peptide-fibrin DD(E) binding disruption. shares compounds with DDE Tn7 FP inh. TRITC-Tn7 probe displacement, fluorescence polarization. inhibition, % at 8.3 µM. 460 tested, 3% active;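 active = inhibition above the cutoff, the mean of compounds lying between the control bounds plus 3 SD of those compounds, cut at about 17% in these data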;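 also: 0% = median of compound sample wells and 100% = excess unlabeled Aha-Tn7 peptide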
DDE Tn6 FP ctr – counter-screen for inhibitors of Tn6 peptide binding to fibrin DD(E); shares compounds with Tn6 DDE FP; 680 tested, 2% active; inhibition, % at 8.3 µM; TRITC-Tn6 fluorescence polarization displacement; 0% = median of compound wells, not DMSO;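 active = inhibition above the mean of test compounds lying between the control limits plus 3 SD of those, cut at about 14% in these data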;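 also: 0% = median of compound wells and 100% = wells with Aha-Tn7 blocking peptide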
DDE Tn6 confirm – inhibitors of Tn6 peptide binding to fibrin DD(E), confirmation, biochemical, fluorescence polarization, human fibrin, Tn6 probe; 680 tested, 10% active; shares compounds with Tn6 DDE FP; FP displacement of TRITC-Tn6 peptide from DD(E); 0% = per-plate median of test wells; AID 720631, 2013; inhibition, % at 8.3 µM;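 active = inhibition above the mean of compounds lying within the control limits plus 3 SD, cut at about 16% in these data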;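 also: 100% = high control wells holding a competing inhibitor peptide at 10 µM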
mABHD4 conf – ABHD4 inhibitors, retest, confirmation, biochemical, fluorescence polarization, mouse. shares compounds with mABHD4 FP. purified mABHD4, FP-Rh probe fluorescence polarization. inhibition, % at 8.92 µM. 1,800 tested, 55% active. AID 720658, 2013;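 active = mean inhibition across replicates above the hit cutoff set in the primary screen, cut at about 30% in these data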;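 also: 0% = wild-type ABHD4 with DMSO and 100% = catalytically dead S159A mutant with DMSO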
SIAE inh conf – human SIAE inhibitors, retest, confirmation, biochemical, fluorescence polarization, FP-Rh probe, triplicate. shares compounds with SIAE primary. SIAE FP-Rh activity-based probe. inhibition, % at 9.66 µM. 2,300 tested, 13% active. AID 1117263, 2014;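 active = mean inhibition of the replicates above the hit cutoff set in the primary screen, cut at about 17% in these data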;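 also: 0% = SIAE with DMSO and probe and 100% = probe without SIAE; inhibitors lower polarization as more probe stays unbound to SIAE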
The depositor's hits bear a star; · = not tested or not shown. Most compounds without a hit are left out; they make up all but 1.8% or so of the library. Rule as the data show it, unless noted: active = inhibition above about 19%; inactive = the rest.

SMILES	HTRA1 inhibitor	SIAE primary	Tn6 DDE FP	TCR-CD3 inh	DDE Tn7 FP inh	mABHD4 FP	Tn7 DDE conf	Tn7 DDE ctr	others
O=C(CN1C(=O)CN=C(c2ccccc2)c2cc(Cl)ccc21)NC1CCCCC1	·	0	2	·	-7	1	·	·
CCCCC12CNCC(C)(CNC1)C2=O	-7	-4	-3	12	17*	5	-8	-13
COc1nc2ccccc2c(=O)n1-c1ccc(C)cc1	4	-4	0	-2	2	-12	·	·
COC1C(C)OC(OC2CC(C)(O)Cc3cc4c(c(O)c32)C(=O)c2c(O)cc3c(c2C4=O)OC2OC3(C)C(O)C(N(C)C)C2O)C(OC)C1(C)OC (stereo not given)	5	-9	88*	80*	14*	-6	-19	54*	BSA TAMRA ctr=51*;TCR-CD3 inh conf=40*;DDE Tn6 FP ctr=-19;DDE Tn6 confirm=54*
O=C(NCCN1CCC2(CC1)C(=O)NCN2c1ccccc1)c1ccc(F)cc1F	·	6	4	-3	0	-6	·	·
CCCCC1(CCO)C(=O)NC(=S)NC1=O	10	1	-1	4	2	2	·	·
COP(=O)(OC)OC=C(Cl)Cl	·	12	-5	8	-5	11	·	·
O=C(NCCN1CCC2(CC1)C(=O)NCN2c1ccccc1)c1ccc(Cl)c(Cl)c1	·	4	3	1	1	18	·	·
CCOC(=O)[C@]12Cc3c(cc(OC)c(OC)c3OC)[C@H]1N(C)C(=O)c1cc(OC)ccc12	·	1	2	3	15*	4	11	6
CN(C)[C@@H]1C(=O)C(C(N)=O)=C(O)[C@@]2(O)C(=O)C3=C(O)c4c(O)cccc4[C@@](C)(O)C3C[C@@H]12 (stereo not given in full)	22	14	-4	23*	-13	64*	·	·	BSA TAMRA ctr=-5;TCR-CD3 inh conf=-2;mABHD4 conf=9
CC1=NCCc2c1[nH]c1cc(O)ccc21	19	11	1	7	76*	9	35*	-3
O=c1[nH]c(=S)n(C2CC2)c(O)c1C=Nc1cccc(C(F)(F)F)c1	-27	-54	2	-35	14*	-18	-5	-14
COc1ccccc1-n1c(-c2ccccc2Cl)nc2ccccc2c1=O	-6	0	-1	-5	16*	3	7	8
CCN1CCN(CC(=O)c2c(C)n(Cc3ccccc3)c3ccc(OC)cc23)CC1	-9	-9	-2	4	1	1	·	·
COC(=O)C1(N(C)c2ccccc2)CCN(Cc2ccccc2)CC1	·	-2	4	·	7	5	·	·
CCCCOc1nc2ccccc2c(=O)n1-c1ccccc1	-1	2	4	2	15*	-5	6	-3
CCN(C)C(C)Cc1cccc(C(F)(F)F)c1 (stereo not given)	·	6	-4	-11	1	-5	·	·
CCC(NC(=O)OCc1ccccc1)P(=O)(Oc1ccccc1)Oc1ccccc1 (stereo not given)	·	-3	-5	·	-12	-7	·	·
O=C(NCCN1CCC2(CC1)C(=O)NCN2c1ccccc1)c1ccc(OC(F)(F)F)cc1	·	0	1	-5	6	8	·	·
Cc1ccc(/C=C2\C(=O)NC(=S)N(c3ccccc3F)C2=O)s1	-24	-97	20*	45*	2	-212	·	·	BSA TAMRA ctr=-31;TCR-CD3 inh conf=-16;DDE Tn6 FP ctr=-5;DDE Tn6 confirm=-29
COc1ccc2[nH]c(C)c(CCNCc3cccnc3)c2c1	5	22*	6	-8	18*	34*	6	-3	mABHD4 conf=3;SIAE inh conf=4
O=C(N/N=C/c1c(O)n(CCc2ccccc2)c(=O)[nH]c1=O)c1ccncc1	7	0	-4	8	-9	20	·	·
CC/C(=N\NC(=O)c1ccccc1)c1c(O)n(C2CCCCC2)c(=O)[nH]c1=O	1	18*	9	20*	0	0	·	·	BSA TAMRA ctr=-4;TCR-CD3 inh conf=14;SIAE inh conf=4
CN(C)c1ccc(/C=C/c2cc[n+](C)c3ccccc23)cc1	-19	-43	30*	-18	-4	-127	·	·	DDE Tn6 FP ctr=8;DDE Tn6 confirm=11
Cc1cc(N=Nc2ccccc2C)ccc1N	12	32*	2	-1	-2	4	·	·	SIAE inh conf=1
COc1ccc(CN2C(=O)NC(=O)/C(=C/c3ccc([N+](=O)[O-])s3)C2=O)cc1	34	-8	-13	-38	2	-82	·	·
